Experimental data taken from ChEMBL document CHEMBL4038317, “Discovery of a Benzamide Derivative That Protects Pancreatic β-Cells against Endoplasmic Reticulum Stress” (J Med Chem, 2017).
Active and inactive are the calls of the source. The calls are words filed in the database; no cut-off is given here.

Key:
[1] = test system: INS1; assay: Cytoprotective activity in rat INS-1 cells assessed as protection against tunicamycin-induced ER stress-mediated reduction in cell viability after 3 days by CellTiter-Glo assay relative tunicamycin; format: functional; conditions: INS1, 72 h
Procedure, shortened: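 INS-1 cells, 3×10^3 per well, were co-treated with tunicamycin 0.1 μg/mL and compound for 72 h. Viability was read as intracellular ATP by luminescence and expressed as fold of no-tunicamycin cells. EC50 and maximum activity were taken as the increase in viability versus tunicamycin alone. Triplicate wells, three independent experiments.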

[2] = test system: INS1; assay: Cytoprotective activity in rat INS-1 cells assessed as protection against tunicamycin-induced ER stress-mediated reduction in cell viability after 3 days by CellTiter-Glo assay; conditions: INS1, 72 h
[3] = molecular target: T1, Cyclic AMP-dependent transcription factor ATF-6 alpha (Rattus norvegicus) (UniProt G3V909); assay: Inhibition of tunicamycin ER stress-induced ATF6 activation in rat INS-1 cells assessed as suppression of increase in […] mRNA levels up to 10 uM after 8 hrs by qRT-PCR analysis; format: cell-based
T1 sequence (whole entry): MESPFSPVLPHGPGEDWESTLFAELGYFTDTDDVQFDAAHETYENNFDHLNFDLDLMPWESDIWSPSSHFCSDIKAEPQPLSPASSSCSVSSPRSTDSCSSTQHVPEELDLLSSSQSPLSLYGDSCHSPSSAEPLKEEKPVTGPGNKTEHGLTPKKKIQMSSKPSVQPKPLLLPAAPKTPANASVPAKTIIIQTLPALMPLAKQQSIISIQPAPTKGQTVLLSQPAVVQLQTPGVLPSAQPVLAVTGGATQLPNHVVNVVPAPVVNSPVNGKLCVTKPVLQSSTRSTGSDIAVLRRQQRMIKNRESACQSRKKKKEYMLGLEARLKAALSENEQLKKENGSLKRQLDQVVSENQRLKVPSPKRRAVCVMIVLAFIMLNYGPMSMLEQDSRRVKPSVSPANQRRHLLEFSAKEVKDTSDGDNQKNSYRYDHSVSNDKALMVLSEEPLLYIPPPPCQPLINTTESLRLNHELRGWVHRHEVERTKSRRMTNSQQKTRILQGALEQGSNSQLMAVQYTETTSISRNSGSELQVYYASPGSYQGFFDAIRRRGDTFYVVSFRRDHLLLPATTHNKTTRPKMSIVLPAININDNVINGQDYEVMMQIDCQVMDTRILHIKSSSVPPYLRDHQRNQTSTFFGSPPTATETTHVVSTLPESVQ
Procedure, shortened: (§1)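 INS-1 cells, 4×10^5 per well, were exposed to tunicamycin 0.1 μg/mL with compound or DMSO for 8 h. qRT-PCR for ATF4, CHOP, Bip, GRP94, or spliced XBP1 using splicing-specific primers. Values were normalized to cyclophilin A by ΔΔCt and given as fold over untreated control. Triplicate wells, 3 independent experiments.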

[4] = molecular target: T2, Eukaryotic translation initiation factor 2-alpha kinase 3 (Rattus norvegicus) (UniProt Q9Z1Z1); assay: Inhibition of tunicamycin ER stress-induced PERK activation in rat INS-1 cells assessed as suppression of tunicamycin-induced increase in CHOP protein levels up to 10 uM after 8 hrs by Western blot analysis; format: cell-based
T2 sequence (whole entry): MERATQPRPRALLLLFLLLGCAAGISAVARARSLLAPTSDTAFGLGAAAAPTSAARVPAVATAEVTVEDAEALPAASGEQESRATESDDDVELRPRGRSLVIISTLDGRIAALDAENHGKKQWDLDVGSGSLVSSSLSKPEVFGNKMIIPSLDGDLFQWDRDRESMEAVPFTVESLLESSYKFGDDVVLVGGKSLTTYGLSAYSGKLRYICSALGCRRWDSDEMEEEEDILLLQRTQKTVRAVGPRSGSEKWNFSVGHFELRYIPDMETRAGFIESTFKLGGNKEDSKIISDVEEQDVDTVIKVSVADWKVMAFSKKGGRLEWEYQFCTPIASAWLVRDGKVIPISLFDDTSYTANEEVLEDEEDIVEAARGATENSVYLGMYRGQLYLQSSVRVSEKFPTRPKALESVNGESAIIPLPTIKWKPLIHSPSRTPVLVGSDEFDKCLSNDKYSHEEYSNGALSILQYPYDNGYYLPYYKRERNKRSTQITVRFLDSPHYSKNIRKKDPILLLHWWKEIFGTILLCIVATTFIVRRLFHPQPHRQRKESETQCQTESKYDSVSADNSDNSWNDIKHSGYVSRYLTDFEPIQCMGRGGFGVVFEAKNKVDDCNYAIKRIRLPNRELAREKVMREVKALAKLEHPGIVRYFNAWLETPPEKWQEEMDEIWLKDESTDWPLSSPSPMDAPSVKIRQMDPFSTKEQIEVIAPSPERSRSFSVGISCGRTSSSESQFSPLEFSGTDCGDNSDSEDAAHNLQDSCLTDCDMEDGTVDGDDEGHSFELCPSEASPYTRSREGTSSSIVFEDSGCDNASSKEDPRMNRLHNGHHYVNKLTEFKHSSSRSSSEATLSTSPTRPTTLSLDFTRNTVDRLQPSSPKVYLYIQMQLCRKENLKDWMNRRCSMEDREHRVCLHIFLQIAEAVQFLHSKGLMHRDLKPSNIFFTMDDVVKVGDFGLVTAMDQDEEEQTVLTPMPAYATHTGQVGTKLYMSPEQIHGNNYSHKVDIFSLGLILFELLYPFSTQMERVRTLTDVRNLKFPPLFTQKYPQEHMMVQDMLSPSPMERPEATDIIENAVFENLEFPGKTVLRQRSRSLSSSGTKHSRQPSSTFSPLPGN
Procedure, shortened: (§2)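 INS-1 cells were exposed to tunicamycin 0.1 μg/mL with compound or DMSO for 8 h. Lysates were immunoblotted for ATF4 and CHOP (1:1000). Bands were quantified by densitometry and normalized to α-tubulin; 3 independent experiments.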

[5] = molecular target: T1, Cyclic AMP-dependent transcription factor ATF-6 alpha (Rattus norvegicus); assay: Inhibition of tunicamycin ER stress-induced ATF6 activation in rat INS-1 cells assessed as suppression of increase in Bip mRNA levels up to 10 uM after 8 hrs by qRT-PCR analysis; format: cell-based; procedure, shortened: as §1
[6] = molecular target: T2, Eukaryotic translation initiation factor 2-alpha kinase 3 (Rattus norvegicus); assay: Inhibition of tunicamycin ER stress-induced PERK activation in rat INS-1 cells assessed as suppression of tunicamycin-induced increase in ATF4 protein levels up to 10 uM after 8 hrs by Western blot analysis; format: cell-based; procedure, shortened: as §2

| SMILES | Emax [1] [%] | EC50 [2] [µM] | other results |
| --- | --- | --- | --- |
| O=C(NCCc1ccccc1)c1cccc(F)c1 | < 0 |  |  |
| O=C(NCCc1ccccc1)c1ccc(Cl)c(Cl)c1 | 42 | 17 |  |
| COc1cccc(CNC(=O)c2cccc(CN3CCCCC3)c2)c1 | 92 | 0.96 |  |
| C#CCOc1ccc(C(=O)NCCc2ccccc2)cc1 | 54 | > 30 |  |
| O=C(NCCc1ccc(Cl)c(Cl)c1)c1ccc(CN2CCCCC2)cc1 | 71 | 24 |  |
| O=C(NCc1ccc(Cl)cc1)c1ccc(CN2CCCCC2)cc1 | 77 | 9.5 |  |
| COc1ccccc1CCNC(=O)c1ccc2c(c1)OCCO2 | 29 | > 30 |  |
| O=C(NCc1ccc(Cl)cc1)c1ccccc1CN1CCCCC1 | 73 | 6.9 |  |
| O=C(NCCc1ccccc1)c1ccc(F)c(F)c1F | 23 | 9.9 |  |
| O=C(NCc1ccccc1Cl)c1cccc(CN2CCCCC2)c1 | 93 | 2.04 |  |
| O=C(NCc1ccc(Cl)c(Cl)c1)c1ccc2c(c1)OCCO2 | 68 | 3.6 |  |
| Cc1ccccc1C(=O)NCCc1ccccc1 | 6 |  |  |
| COc1ccc(CCNC(=O)c2ccc3c(c2)OCCO3)cc1OC | 5 | > 30 | inhibition [3]: inactive; inhibition [4]: inactive; inhibition [5]: inactive; inhibition [6]: inactive |
| O=C(NCCc1ccc(Cl)cc1)c1ccc(CN2CCCCC2)cc1 | 82 | 21 |  |
| O=C(NCc1cccc(Cl)c1)c1cccc(CN2CCCCC2)c1 | 90 | 0.41 |  |
| O=C(NCCc1cccc(Cl)c1)c1ccc2c(c1)OCO2 | 41 | 25 |  |
| O=C(NCc1ccc(Cl)c(Cl)c1)c1ccc(CN2CCCCC2)cc1 | 78 | 1.8 |  |
| O=C(NCc1cccc(Cl)c1)c1ccc(CN2CCCCC2)cc1 | 80 | 2.2 |  |
| O=C(NCCc1cccc(Cl)c1)c1ccc2c(c1)OCCO2 | 42 | 21 |  |
| O=C(NCCc1ccc(F)cc1)c1ccc2c(c1)OCCO2 | 50 | 21 |  |
| Nc1cccc(C(=O)NCCc2ccccc2)c1 | < 0 |  |  |
| O=C(NCCc1ccccc1)c1cc(F)c(F)c(F)c1F | < 0 |  |  |
| O=C(NCc1cccc(Cl)c1)c1ccc2c(c1)OCCO2 | 57 | 9.5 |  |

| SMILES | Emax [1] [%] | EC50 [2] [µM] | other results |
| --- | --- | --- | --- |
| O=C(NCc1ccccc1)c1cccc(CN2CCCCC2)c1 | 95 | 0.35 |  |
| COc1ccc(CCNC(=O)c2ccc3c(c2)OCCO3)cc1 | 26 | > 30 |  |
| O=C(NCc1ccccc1Cl)c1ccc2c(c1)OCCO2 | 43 | 25 |  |
| CCOc1cccc(C(=O)NCCc2ccccc2)c1 | 49 | 26 |  |
| O=C(NCc1ccccc1Cl)c1ccc(CN2CCCCC2)cc1 | 87 | 13 |  |
| O=C(NCCc1ccccc1)c1ccc(CN2CCCCC2)cc1 | 87 | 21 |  |
| COc1ccc(CNC(=O)c2cccc(CN3CCCCC3)c2)cc1 | 93 | 1.12 |  |
| O=C(NCCc1ccccc1)c1cccc([N+](=O)[O-])c1 | < 0 |  |  |
| O=C(NCc1ccc(Cl)cc1)c1cccc(CN2CCCCC2)c1 | 93 | 0.24 |  |
| O=C(NCc1cccc(C(F)(F)F)c1)c1cccc(CN2CCCCC2)c1 | 91 | 0.25 |  |
| O=C(NCc1cccc(Br)c1)c1ccc2c(c1)OCCO2 | 69 | 5.5 |  |
| O=C(NCc1ccccc1Br)c1ccc2c(c1)OCCO2 | 38 | 25 |  |
| COc1ccc(C(=O)NCCc2cccc(Cl)c2)cc1OC | 46 | 24 |  |
| O=C(NCCc1ccccc1)c1ccc2c(c1)OCCO2 | 47 | 19 |  |
| CC(C)Sc1ccccc1C(=O)NCCc1ccccc1 | 30 | > 30 |  |
| COc1ccc(C(=O)NCCc2ccccc2)cc1C | 56 | 15 |  |
| CS(=O)(=O)Nc1cccc(C(=O)NCCc2ccccc2)c1 | 24 | 25 |  |
| CN(C)S(=O)(=O)c1ccc(C(=O)NCCc2ccccc2)cc1 | 37 | 19 |  |
| O=C(NCCc1ccccc1)c1ccc(CN2CCCC2)cc1 | 31 | 11 |  |
| O=C(NCCc1ccc(Cl)cc1)c1ccc2c(c1)OCCO2 | 51 | 15 |  |
| Cc1ccc(C(=O)NCCc2ccccc2)cc1 | 25 | 20 |  |
| O=C(NCc1cccc(Br)c1)c1ccc(CN2CCCCC2)cc1 | 81 | 4.9 |  |
| O=C(NCc1ccc(Cl)cc1)c1ccc2c(c1)OCCO2 | 69 | 2.8 |  |
